Measured values as given in ChEMBL document CHEMBL4350958, “Rational Design of Short Peptide Variants by Using Kunitzin-RE, an Amphibian-Derived Bioactivity Peptide, for Acquired Potent Broad-Spectrum Antimicrobial and Improved Therapeutic Potential of Commensalism Coinfection of Pathogens” (J Med Chem, 2019).
Activity calls are given as the source filed them. The rule behind the calls is not given here. Where a SMILES comes first, the peptide text is derived from it.

How the values were obtained:
[1] = system: Salmonella enterica subsp. enterica serovar Pullorum; assay: Antibacterial activity against Salmonella pullorum ATCC 7913 measured after 24 hrs; format: functional
Outline: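 Broth microdilution adapted from NCCLS. Mid-log bacteria were diluted in MHB to a final (0.5–1) × 10^5 CFU mL−1. Peptides were serially diluted in 0.2% BSA and mixed with an equal volume of cells. After 24 h at 37 °C, MIC was read at A492 as the lowest concentration inhibiting 95% of growth. At least three independent experiments, each with three technical replicates.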

[2] = system: Salmonella enterica subsp. enterica serovar Pullorum; assay: Bactericidal activity against Salmonella pullorum ATCC 7913 incubated for 24 hrs followed by replating on agar plate and measured after overnight incubation; format: functional
Outline: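 Mid-log bacteria diluted in MHB to (0.5–1) × 10^5 CFU/mL and mixed 1:1 with peptide serially diluted in 0.2% BSA. After 24 h at 37 °C, 50 μL of each mixture was plated on agar and incubated overnight. MBC taken as the lowest concentration killing >99.9% of cells. At least three independent experiments, each with three technical replicates.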

Escherichia coli [3] = assay: Induction of outer membrane permeabilization in Escherichia coli ATCC 25922 at sub-MIC by NPN-dye based assay relative to control
Outline: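 Mid-log E. coli ATCC 25922 (OD600 0.2) preloaded 30 min with 10 μM NPN in 5 mM HEPES, pH 7.4, 5 mM glucose; cells mixed with equal volume of peptide solutions (1 to 64 μM). Fluorescence (ex 350, em 420 nm) read until plateau, background-subtracted, expressed as % NPN uptake relative to 10 μg/mL polymyxin B (100%). Three independent experiments, triplicate each.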

Escherichia coli [4] = assay: Induction of morphological changes in Escherichia coli ATCC 25922 assessed as separation between outer membrane and cytoplasmic membrane at MBD measured after 1 hr by transmission electron microscopic analysis; format: functional, organism-based
Candida albicans [5] = assay: Antifungal activity against Candida albicans cgmcc2.2086 infected in C57BL/6 mouse model of keratitis assessed as appearance of transparent corneas at 1 to 5 mg/ml administered as topical eye drop every 5 mins for first 4 hrs and every 30 mins for next 7 hrs measured post-last dose; format: functional, organism-based
Lipopolysaccharide (LPS) [6] = assay: Displacement of BODIPY-TR-cadaverine from Escherichia coli O111:B4 LPS at 64 uM after 1 hr by spectrofluorophotometric method relative to control
Outline: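 E. coli O111:B4 LPS (50 μg/mL) preloaded 4 h with BODIPY-TR-cadaverine (5 μg/mL) in 50 mM Tris, pH 7.4. Mixed 1:1 with peptide (1–64 µM series), 1 h at 37 °C, then fluorescence read. Expressed as %ΔF: 0% is probe with LPS and no peptide, 100% is probe with LPS plus 10 μg/mL polymyxin B. Three technical replicates.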

Candida albicans [7] = assay: Antifungal activity against Candida albicans cgmcc2.2086 assessed as ratio of MIC95 in presence of NaCl to in absence of NaCl; format: functional
Staphylococcus aureus = assay: Antibacterial activity against Staphylococcus aureus ATCC 29213 assessed as ratio of MIC95 in presence of NaCl to in absence of NaCl; format: functional
Escherichia coli [8] = assay: Induction of morphological changes in Escherichia coli ATCC 25922 assessed as membrane creping at MBD measured after 1 hr by scanning electron microscopic analysis; format: functional, organism-based
Escherichia coli [9] = assay: Induction of outer membrane permeabilization in Escherichia coli ATCC 25922 at 64 uM by NPN-dye based assay relative to control
Outline: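 Mid-log E. coli ATCC 25922 (OD600 0.2) incubated 30 min with NPN (10 μM) in 5 mM HEPES pH 7.4 with 5 mM glucose, then mixed 1:1 with peptide (1–64 μM). Fluorescence (ex 350/em 420 nm) recorded until it plateaued. Percent NPN uptake calculated relative to no peptide and to 10 μg/mL polymyxin B. Three independent experiments, triplicates.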

Candida albicans [10] = assay: Antifungal activity against Candida albicans cgmcc2.2086 infected in C57BL/6 mouse model of keratitis assessed as appearance of transparent irises at 1 to 5 mg/ml administered as topical eye drop every 5 mins for first 4 hrs and every 30 mins for next 7 hrs measured post-last dose; format: functional, organism-based
Lipid bilayer = assay: Induction of membrane disruption in PG/CL/PE large unilamellar vesicles assessed as calcein-entrapped liposome leakage at 1 to 64 uM after 15 mins by spectrofluorophotometric assay
Outline: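 Calcein-loaded LUVs (PG/CL/PE 2:1:7 w/w/w, E. coli membrane mimic), extruded through 100-nm filters, free dye removed on Sephadex G-50. Lipid (100 μM) incubated 15 min with peptide (1–64 μM). Calcein release read at ex 490/em 520 nm and normalised to Triton X-100. Triplicate, three biological replicates.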

Escherichia coli [11] = assay: Induction of cytoplasmic membrane […] in Escherichia coli ATCC 25922 assessed as increase in ONPG release at 1 to 64 uM measured at 6 mins interval for 120 mins by spectroscopically; format: organism-based
Outline: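 E. coli 25922 grown to mid-log in MHB with 2% lactose, then diluted to OD600 0.05 in 5 mM HEPES pH 7.4 with 20 mM glucose and 1.5 mM ONPG. Mixed with equal volume of peptide (1 to 64 μM) at 37 °C. OD420 read every 6 min for 0–120 min. Triplicate, three biological replicates.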

Pseudomonas aeruginosa = assay: Antibacterial activity against Pseudomonas aeruginosa ATCC 27853 at sub-MBC measured after 17 serial passages; format: functional, organism-based
Outline: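 P. aeruginosa ATCC 27853 passaged every 24 h by 100-fold dilution in MHB containing sub-MBC drug, for 30 passages. MBC was tested on the cells from each passage. Control cells were passaged in drug-free MHB. Run independently in triplicate with three biological replicates.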

Lipopolysaccharide (LPS) [12] = assay: Displacement of BODIPY-TR-cadaverine from Escherichia coli O111:B4 LPS at 1 to 64 uM after 1 hr by spectrofluorophotometric method relative to control
Outline: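 LPS from E. coli O111:B4 (50 μg/mL) preincubated 4 h with BODIPY-TR-cadaverine (5 μg/mL) in 50 mM Tris, pH 7.4. Mixed with equal volume of peptide (1-64 µM) and incubated 1 h at 37 °C, then fluorescence read. %ΔF = (Fobs−F0)/(F100−F0)×100, with 10 μg mL-1 polymyxin B defining F100. Three technical replicates per experiment.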

Escherichia coli [13] = assay: Induction of cytoplasmic membrane depolarization in Escherichia coli ATCC 25922 assessed as fluorescence intensity at 2 uM up to 3000 secs by DiSC3-5 dye-based fluorescence spectrophotometric method
Outline: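 Mid-log E. coli ATCC 25922 (OD600 0.05) loaded with 0.4 μM DiSC3-5 and 100 mM K+ in 5 mM HEPES pH 7.4 with 20 mM glucose until fluorescence stabilized. Peptide added in a 1-cm cuvette and fluorescence (ex 622, em 670 nm) recorded 0–3000 s. Triplicate, three biological replicates.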

Escherichia coli [14] = assay: Antibacterial activity against Escherichia coli ATCC 25922 assessed as ratio of MIC95 in presence of NaCl to in absence of NaCl; format: functional

Row | Compound | MIC95 [1] | MBC>99.9 [2] | Ratio (Candida albicans [7]) | Ratio (Staphylococcus aureus) | Activity (Escherichia coli [9]) | Activity (Escherichia coli [11]) | Activity (Pseudomonas aeruginosa) | Activity (Lipopolysaccharide (LPS) [12]) | other results
1 | POLYMYXIN B | 1 µM | 1 µM | – | – | – | – | – | – | –
2 | H-AARIILRWRFR-NH2 | – | – | 4 | 4 | 110% | – | – | – | Activity (Escherichia coli [3]): 15%; Activity (Escherichia coli [4]): Active; Activity (Candida albicans [5]): Active; Activity (Lipopolysaccharide (LPS) [6]): 180%; Activity (Escherichia coli [8]): Active; Activity (Candida albicans [10]): Active
3 | CC[C@H](C)[C@H](NC(=O)CN)C(=O)NCC(=O)N[C@@H](C)C(=O)N[C@H](C(=O)N[C@@H](CC(C)C)C(=O)N[C@@H](CCCCN)C(=O)N[C@H](C(=O)N[C@@H](CC(C)C)C(=O)N[C@H](C(=O)N[C@H](C(=O)NCC(=O)N[C@@H](CC(C)C)C(=O)N1CCC[C@H]1C(=O)N[C@@H](C)C(=O)N[C@@H](CC(C)C)C(=O)N[C@H](C(=O)N[C@@H](CO)C(=O)N[C@@H](Cc1c[nH]c2ccccc12)C(=O)N[C@H](C(=O)N[C@@H](CCCCN)C(=O)N[C@@H](CCCNC(=N)N)C(=O)N[C@@H](CCCCN)C(=O)N[C@@H](CCCNC(=N)N)C(=O)N[C@@H](CCC(N)=O)C(=O)N[C@@H](CCC(N)=O)C(N)=O)[C@@H](C)CC)[C@@H](C)CC)[C@@H](C)O)[C@@H](C)O)C(C)C)C(C)C [MELITTIN] | – | – | – | – | – | Active | inactive | 96% | Activity (Lipid bilayer): Active; Flu intensity (Escherichia coli [13]): 4000 a.u.
4 | CC[C@H](C)[C@H](NC(=O)[C@H](CCCCN)NC(=O)[C@H](C)NC(=O)[C@H](C)N)C(=O)N[C@H](C(=O)N[C@@H](CC(C)C)C(=O)N[C@@H](CC(N)=O)C(=O)N1CCC[C@H]1C(=O)N[C@@H](CCCCN)C(=O)N[C@@H](Cc1ccccc1)C(=O)N[C@@H](CCCNC(=N)N)C(=O)N[C@@H](CS)C(=O)N[C@@H](CCCCN)C(=O)N[C@@H](C)C(=O)N[C@@H](C)C(=O)N[C@@H](Cc1ccccc1)C(=O)N[C@@H](CS)C(N)=O)[C@@H](C)CC (H-AAKIILNPKFRCKAAFC-NH2) | – | – | – | – | 35% | Active | – | 72% | –
5 | H-AARRILRWIFR-NH2 | – | – | 4 | 16 | – | – | – | – | Ratio (Escherichia coli [14]): 16
6 | GENTAMICIN | 1 µM | 2 µM | – | – | – | – | inactive | – | –
